ChEMBL document CHEMBL1124986, “Imidazodiazepinediones: a new class of adenosine receptor antagonists” (J Med Chem, 1990)

Key:
Adenosine receptor A1 = target: T1, Adenosine receptor A1 (Rattus norvegicus, UniProt P25099); test: Binding affinity for Adenosine A1 receptor from rat brain using [3H]-PIA as radioligand
T1 sequence (P25099 whole entry): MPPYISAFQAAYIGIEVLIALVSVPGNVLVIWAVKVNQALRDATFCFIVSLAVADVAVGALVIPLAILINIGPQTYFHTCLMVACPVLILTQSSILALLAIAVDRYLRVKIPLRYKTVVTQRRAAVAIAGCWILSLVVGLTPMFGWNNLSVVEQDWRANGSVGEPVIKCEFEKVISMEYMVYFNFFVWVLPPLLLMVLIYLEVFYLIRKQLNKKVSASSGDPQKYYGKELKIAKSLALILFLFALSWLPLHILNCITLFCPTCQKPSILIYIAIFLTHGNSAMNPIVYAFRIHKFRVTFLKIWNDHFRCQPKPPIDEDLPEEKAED
Summary of the method: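 Rat cerebral cortex membranes incubated with 1 nM [³H]PIA at 37 °C. Means ± SEM, n = 3-5. Where inhibition was incomplete, percent inhibition at the highest concentration tested is reported.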

Adenosine A2 receptor [1] = target: T2, Adenosine A2 receptor (Rattus norvegicus, UniProt P29276+P30543); test: Antagonism of N-ethylcarboxamido adenosine-stimulated adenylate cyclase associated with stimulation of Adenosine A2 receptor of rat PC12 membranes; type: functional, cell membranes, Membrane; conditions: pc-12
Adenosine A2 receptor [2] = target: T2, Adenosine A2 receptor; test: Binding affinity for Adenosine A2 receptor from rat striatum using [3H]NECA as radioligand; type: protein assay
[3] = target: Adenosine A2 receptor (Rattus norvegicus) (UniProt P29276+P30543); test: Inhibition of [3H]NECA binding to Adenosine A2 receptor in rat striatal membrane; type: cell membranes; set-up: concentration or dose not given beside the values; conditions: Striatum, concentration not given here
Summary of the method: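 Rat striatal membranes with 4 nM [³H]NECA; 50 nM N⁶-cyclopentyladenosine present to block A1 sites. IC50 converted to Ki by Cheng-Prusoff using KD 8.5 nM for [³H]NECA at A2 receptors. Means ± SEM, n = 3. Where inhibition was incomplete, percent inhibition at the highest concentration tested is reported.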

[4] = target: T3, Adenosine receptor A1 (Rattus norvegicus) (UniProt P25099); test: Inhibition of [3H]PIA binding to Adenosine A1 receptor in rat cerebral cortical membrane; type: cell membranes; set-up: concentration or dose not given beside the values; conditions: concentration not given here
T3 sequence (whole entry): T1 sequence (P25099 whole entry)
Summary of the method: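 Rat cerebral cortex membranes incubated with 1 nM [³H]PIA at 37 °C. […] Means ± SEM, n = 3-5. Where inhibition was incomplete, percent inhibition at the highest concentration tested is reported.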

| Structure (SMILES) | Ki (Adenosine receptor A1) [µM] | Ki (Adenosine A2 receptor [1]) [µM] | Ki (Adenosine A2 receptor [2]) | inhibition [3] [%] | inhibition [4] [%] |
| --- | --- | --- | --- | --- | --- |
| CCCN1CC(=O)N(CCC)c2ncn(Cc3ccccc3)c2C1=O | 11 | 47 | 52 µM | – | – |
| CCN1CC(=O)N(CC)c2[nH]cnc2C1=O | – | > 300 | > 250 µM | 20 | 40 |
| CCN1CC(=O)N(CC)c2nc[nH]c2C1=O | > 250 | – | – | – | – |
| CC(C)Cn1c(=O)n(C)c(=O)c2c1ncn2Cc1ccccc1 | 6.9 | 7.5 | 32 µM | – | – |
| CC(C)CN1C(=O)CN(C)C(=O)c2c1ncn2Cc1ccccc1 | 11.3 | 116 | 140 µM | – | – |
| CCCN1C(=O)CNC(=O)c2c1ncn2Cc1ccccc1 | 32 | 163 | 151 µM | – | – |
| CN1C(=O)CNC(=O)c2c1ncn2C | > 250 | > 300 | >> 250 uM | 11 | 10 |
| CC(C)CN1C(=O)CN(C)C(=O)c2[nH]cnc21 | 104 | > 300 | >> 250 uM | 15 | – |
| CCN1CC(=O)N(CC)c2ncn(Cc3ccccc3)c2C1=O | 16 | 76 | 81 µM | – | – |
| CCCn1c(=O)c2c(ncn2Cc2ccccc2)n(CCC)c1=O | – | 0.88 | 3.8 µM | – | – |
| Cn1cnc2c1c(=O)[nH]c(=O)n2C [THEOBROMINE] | 105 | 250 | > 250 µM | 40 | – |
| CCCN1CC(=O)N(CCC)c2ncn(C)c2C1=O | > 250 | 170 | > 250 µM | 23 | 40 |
| CCCN1C(=O)CNC(=O)c2[nH]cnc21 | 236 | > 300 | >> 250 uM | 11 | – |
| CC(C)Cn1c(=O)n(C)c(=O)c2nc[nH]c21 [ISOBUTYLMETHYLXANTHINE] | 6.7 | 6.3 | 9.1 µM | – | – |
| CN1CC(=O)N(C)c2[nH]cnc2C1=O | – | > 300 | >> 250 uM | 9 | 30 |
| CN1CC(=O)N(C)c2ncn(Cc3ccccc3)c2C1=O | 30 | 120 | > 250 µM | 30 | – |
| CN1CC(=O)N(C)c2ncn(C)c2C1=O | > 250 | > 300 | >> 250 uM | 9 | 10 |
| CCN1CC(=O)N(CC)c2ncn(C)c2C1=O | > 250 | 260 | > 250 µM | 17 | 40 |
| CN1CC(=O)N(C)c2nc[nH]c2C1=O | > 250 | – | – | – | – |
| Cn1c(=O)c2c(ncn2Cc2ccccc2)n(C)c1=O | – | 5.6 | 46 µM | – | – |
